Test results from ChEMBL document CHEMBL3272147, “Nonapeptide ethylamide inhibitors of the luteinizing hormone-releasing hormone (LH-RH) having a D-alanyl residue in position 6 and variations at positions 2 and 3” (1977).
The source made the active and inactive calls. The rule behind the calls is not given here.

Tests used:
[1] = biological target: T1, Gonadotropin-releasing hormone receptor (Rattus norvegicus) (UniProt P30969); test: (§1) Antagonist activity at LH-RH receptor in Sprague-Dawley rat pituitary gland assessed as change in 0.3 ng/mL LH-RH-induced follicle-stimulating hormone release in medium at 10 ug/ml preincubated for 2 hrs followed by LH-RH addition at 5th and 6th hr 5 mins post drug addition and measured every hour for 4 hrs by RIA relative to vehicle-treated control
T1 sequence (whole entry): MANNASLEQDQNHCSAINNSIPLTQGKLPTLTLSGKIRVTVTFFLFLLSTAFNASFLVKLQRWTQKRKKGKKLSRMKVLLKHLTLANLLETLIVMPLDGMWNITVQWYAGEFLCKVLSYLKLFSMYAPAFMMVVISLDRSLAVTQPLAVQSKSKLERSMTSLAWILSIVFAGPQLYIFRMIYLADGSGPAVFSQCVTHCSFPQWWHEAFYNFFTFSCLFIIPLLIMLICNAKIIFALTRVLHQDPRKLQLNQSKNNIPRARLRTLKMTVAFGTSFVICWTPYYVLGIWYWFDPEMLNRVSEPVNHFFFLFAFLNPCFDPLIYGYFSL
How it was run: (§2)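 Two pituitaries from 20-day-old female Sprague-Dawley rats per 1 mL lactated Ringer's, incubated 6 h at 37 °C with shaking, medium collected and replaced hourly for LH/FSH RIA. Analogue added at I3, I4, I5 and I6; LH-RH added 5 min after the peptide at I5 and I6. Results given as Δ ng/mL against LH-LER-1240-2 and NIH-FSH-S1-based standards, with SEM and p.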

[2] = biological target: T1, Gonadotropin-releasing hormone receptor (Rattus norvegicus); test: as §1, with “100” for “10”; how it was run: as §2
[3] = biological target: T1, Gonadotropin-releasing hormone receptor (Rattus norvegicus); test: as §1, with “luteinizing” for “follicle-stimulating”, “100” for “10”; how it was run: as §2
[4] = biological target: T1, Gonadotropin-releasing hormone receptor (Rattus norvegicus); test: Agonist activity at LH-RH receptor in Sprague-Dawley rat pituitary gland assessed as change in luteinizing hormone release in medium at 100 ug/ml incubated for 4 hrs measured every hour for 4 hrs by RIA relative to vehicle-treated control
How it was run: (§3)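 Pituitaries from 20-day-old female Sprague-Dawley rats, two per 1 mL lactated Ringer's, incubated 6 h total at 37 °C with shaking. Medium removed hourly for LH and FSH RIA and replaced with fresh medium. Analogue alone added at I3–I6. Values expressed as ng of standards LH-LER-1240-2 (0.60 NIH-LH-S1 unit/mg) and FSH 2.1 × NIH-FSH-S1 units/mg; change versus control with SEM and p.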

[5] = biological target: T1, Gonadotropin-releasing hormone receptor (Rattus norvegicus); test: Agonist activity at LH-RH receptor in Sprague-Dawley rat pituitary gland assessed as change in follicle-stimulating hormone release in medium at 100 ug/ml incubated for 4 hrs measured every hour for 4 hrs by RIA relative to vehicle-treated control; how it was run: as §3
[6] = biological target: T1, Gonadotropin-releasing hormone receptor (Rattus norvegicus); test: as §1, with “luteinizing” for “follicle-stimulating”; how it was run: as §2
[7] = biological target: T1, Gonadotropin-releasing hormone receptor (Rattus norvegicus); test: as §1, with “luteinizing” for “follicle-stimulating”, “0.1” for “10”; how it was run: as §2
[8] = biological target: T1, Gonadotropin-releasing hormone receptor (Rattus norvegicus); test: as §1, with “0.1” for “10”; how it was run: as §2
[9] = biological target: T1, Gonadotropin-releasing hormone receptor (Rattus norvegicus); test: as §1, with “luteinizing” for “follicle-stimulating”, “1” for “10”; how it was run: as §2
[10] = biological target: T1, Gonadotropin-releasing hormone receptor (Rattus norvegicus); test: as §1, with “1” for “10”; how it was run: as §2
[11] = biological target: T1, Gonadotropin-releasing hormone receptor (Rattus norvegicus); test: as §1, with “0.6” for “0.3”, “luteinizing” for “follicle-stimulating”; how it was run: as §2
[12] = biological target: T1, Gonadotropin-releasing hormone receptor (Rattus norvegicus); test: as §1, with “0.6” for “0.3”, “luteinizing” for “follicle-stimulating”, “1” for “10”; how it was run: as §2
[13] = biological target: T1, Gonadotropin-releasing hormone receptor (Rattus norvegicus); test: as §1, with “0.6” for “0.3”, “1” for “10”; how it was run: as §2
[14] = biological target: T1, Gonadotropin-releasing hormone receptor (Rattus norvegicus); test: as §1, with “0.6” for “0.3”, “luteinizing” for “follicle-stimulating”, “0.1” for “10”; how it was run: as §2
[15] = biological target: T1, Gonadotropin-releasing hormone receptor (Rattus norvegicus); test: as §1, with “0.6” for “0.3”, “0.1” for “10”; how it was run: as §2
[16] = biological target: T1, Gonadotropin-releasing hormone receptor (Rattus norvegicus); test: as §1, with “0.6” for “0.3”; how it was run: as §2
Rattus norvegicus [17] = test: Inhibition of ovulation in 4 day cycling rat at 750 ug, sc administered through corn oil between 12 to 12:30 pm on proestrous stage; type: functional
How it was run: (§4)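 Antiovulation test in 4-day cycling rats. A single sc injection of analogue in corn oil was given between 12 and 12:30 p.m. on proestrus. Controls received 0.3 mL of vehicle. Ova shed were counted on estrus.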

Rattus norvegicus [18] = test: Inhibition of ovulation in 4 day cycling rat at 1.5 mg, sc administered through corn oil between 12 to 12:30 pm on proestrous stage; type: functional, organism-based; how it was run: as §4
[19] = biological target: T1, Gonadotropin-releasing hormone receptor (Rattus norvegicus); test: Agonist activity at LH-RH receptor in Sprague-Dawley rat pituitary gland assessed as change in follicle-stimulating hormone release in medium at 10 ug/ml incubated for 4 hrs measured every hour for 4 hrs by RIA relative to vehicle-treated control; how it was run: as §3
[20] = biological target: T1, Gonadotropin-releasing hormone receptor (Rattus norvegicus); test: Agonist activity at LH-RH receptor in Sprague-Dawley rat pituitary gland assessed as change in luteinizing hormone release in medium at 10 ug/ml incubated for 4 hrs measured every hour for 4 hrs by RIA relative to vehicle-treated control; how it was run: as §3

Compound	Activity [1]	Activity [2]	Activity [3]	Activity [4]	Activity [5]	Activity [6]	Activity [7]	Activity [8]	Activity [9]	Activity [10]	Activity [11]	Activity [12]	Activity [13]	Activity [14]	Activity [15]	Activity [16]	Activity [19]	Activity [20]	inhibition (Rattus norvegicus [17])	inhibition (Rattus norvegicus [18])
CCC[C@H](NC(=O)[C@H](Cc1ccccc1)NC(=O)[C@@H]1CCC(=O)N1)C(=O)N[C@@H](CO)C(=O)N[C@@H](Cc1ccc(O)cc1)C(=O)N[C@H](C)C(=O)N[C@@H](CC(C)C)C(=O)N[C@@H](CCCNC(=N)N)C(=O)N1CCC[C@H]1C(=O)NCC				-66 ng/mL	-204 ng/mL						-7 ng/mL	32 ng/mL	2700 ng/mL	221 ng/mL	3980 ng/mL	-883 ng/mL				
CCNC(=O)[C@@H]1CCCN1C(=O)[C@H](CCCNC(=N)N)NC(=O)[C@H](CC(C)C)NC(=O)[C@@H](C)NC(=O)[C@H](Cc1ccc(O)cc1)NC(=O)[C@H](CO)NC(=O)[C@H](CC(C)C)NC(=O)[C@H](Cc1c[nH]c2ccccc12)NC(=O)[C@@H]1CCC(=O)N1				18 ng/mL	564 ng/mL						36 ng/mL	73 ng/mL	3090 ng/mL	193 ng/mL	7370 ng/mL	-1 ng/mL			Active	Active
CCNC(=O)[C@@H]1CCCN1C(=O)[C@H](CCCNC(=N)N)NC(=O)[C@H](CC(C)C)NC(=O)[C@@H](C)NC(=O)[C@H](Cc1ccc(O)cc1)NC(=O)[C@H](CO)NC(=O)[C@H](CC(C)C)NC(=O)[C@H](Cc1ccccc1)NC(=O)[C@@H]1CCC(=O)N1	549 ng/mL			59 ng/mL	1380 ng/mL	47 ng/mL	130 ng/mL	3120 ng/mL	77 ng/mL	1560 ng/mL										
CCCC[C@H](NC(=O)[C@H](CC(C)C)NC(=O)[C@@H]1CCC(=O)N1)C(=O)N[C@@H](CO)C(=O)N[C@@H](Cc1ccc(O)cc1)C(=O)N[C@H](C)C(=O)N[C@@H](CC(C)C)C(=O)N[C@@H](CCCNC(=N)N)C(=O)N1CCC[C@H]1C(=O)NCC	1630 ng/mL	-516 ng/mL	12 ng/mL	13 ng/mL	-282 ng/mL	28 ng/mL			70 ng/mL	2240 ng/mL										
CCNC(=O)[C@@H]1CCCN1C(=O)[C@H](CCCNC(=N)N)NC(=O)[C@H](CC(C)C)NC(=O)[C@@H](C)NC(=O)[C@H](Cc1ccc(O)cc1)NC(=O)[C@H](CO)NC(=O)CNC(=O)[C@H](CC(C)C)NC(=O)[C@@H]1CCC(=O)N1		3310 ng/mL	169 ng/mL	-6 ng/mL	-782 ng/mL															

Second part, led by results:

Activity [1]	Activity [2]	Activity [3]	Activity [4]	Activity [5]	Activity [6]	Activity [7]	Activity [8]	Activity [9]	Activity [10]	Activity [11]	Activity [12]	Activity [13]	Activity [14]	Activity [15]	Activity [16]	Activity [19]	Activity [20]	Compound	inhibition (Rattus norvegicus [17])	inhibition (Rattus norvegicus [18])
3480 ng/mL	1780 ng/mL	45 ng/mL	1 ng/mL	866 ng/mL	150 ng/mL													CCNC(=O)[C@@H]1CCCN1C(=O)[C@H](CCCNC(=N)N)NC(=O)[C@H](CC(C)C)NC(=O)[C@@H](C)NC(=O)[C@H](Cc1ccc(O)cc1)NC(=O)[C@H](CO)NC(=O)[C@H](CC)NC(=O)[C@H](CC(C)C)NC(=O)[C@@H]1CCC(=O)N1		
2000 ng/mL					45 ng/mL	213 ng/mL	5120 ng/mL	93 ng/mL	3900 ng/mL									CCC[C@H](NC(=O)[C@H](CC(C)C)NC(=O)[C@@H]1CCC(=O)N1)C(=O)N[C@@H](CO)C(=O)N[C@@H](Cc1ccc(O)cc1)C(=O)N[C@H](C)C(=O)N[C@@H](CC(C)C)C(=O)N[C@@H](CCCNC(=N)N)C(=O)N1CCC[C@H]1C(=O)NCC		
1460 ng/mL			73 ng/mL	712 ng/mL	45 ng/mL	166 ng/mL	5110 ng/mL	60 ng/mL	3980 ng/mL									CCNC(=O)[C@@H]1CCCN1C(=O)[C@H](CCCNC(=N)N)NC(=O)[C@H](CC(C)C)NC(=O)[C@@H](C)NC(=O)[C@H](Cc1ccc(O)cc1)NC(=O)[C@H](CO)NC(=O)[C@H](CC(C)C)NC(=O)[C@H](CC(C)C)NC(=O)[C@@H]1CCC(=O)N1		
1760 ng/mL			61 ng/mL	-227 ng/mL	-53 ng/mL			186 ng/mL	3330 ng/mL									CCNC(=O)[C@@H]1CCCN1C(=O)[C@H](CCCNC(=N)N)NC(=O)[C@H](CC(C)C)NC(=O)[C@@H](C)NC(=O)[C@H](Cc1ccc(O)cc1)NC(=O)[C@H](CO)NC(=O)[C@H](CC(C)C)NC(=O)[C@@H](NC(=O)[C@@H]1CCC(=O)N1)[C@@H](C)CC		
1640 ng/mL					63 ng/mL			272 ng/mL	4320 ng/mL							490 ng/mL	8 ng/mL	CCNC(=O)[C@@H]1CCCN1C(=O)[C@H](CCCNC(=N)N)NC(=O)[C@H](CC(C)C)NC(=O)[C@@H](C)NC(=O)[C@H](Cc1ccc(O)cc1)NC(=O)[C@H](CO)NC(=O)[C@H](CC(C)C)NC(=O)[C@@H](NC(=O)[C@@H]1CCC(=O)N1)C(C)C		
